Reference: paper PMC6655586 (Nature, 2019)

Tests used:
HTS cells = assay: Mitochondrial membrane potential; type: cell-based, mouse; conditions: 1 μM, 10 minutes
Summary of the method: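 HTS cells were exposed for 10 minutes to DMSO, test compound, FCCP, rotenone, antimycin A or oligomycin A, then mitochondrial membrane potential was quantified. Mean ± SD; n = 3 (FCCP, rotenone) or 4 (others).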

MEFs = assay: Western blot for ATF4 in MEFs; type: cell-based, mouse; conditions: 1 μM, 6 hours

Molecule	acute change of mitochondrial membrane potential (HTS cells)	ATF4 induction (MEFs)
oligomycin A	acute increase in mitochondrial membrane potential	ATF4 induction
CCCCCC[C@H]1C(=O)O[C@H](C)[C@H](NC(=O)c2cccc(NC=O)c2O)C(=O)O[C@@H](C)[C@@H]1OC(=O)CC(C)C [antimycin A]	acute reduction of membrane potential	ATF4 induction
C=C(C)[C@H]1Cc2c(ccc3c2O[C@@H]2COc4cc(OC)c(OC)cc4[C@@H]2C3=O)O1 [rotenone]	acute reduction of membrane potential	ATF4 induction
